Entries after “also recorded” stand apart in the source; their conditions may differ. Marks after values point to notes of the source that are not given here.
Experiments:
[1] = Pharmacokinetics of etoricoxib in plasma, CSF and tissue exudate; type: in vivo, human; conditions: for Cmax / Tmax / Kp: human, 120 mg; for Kp: CSF/plasma
How it was run: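 Six hip-arthroplasty patients given oral 120 mg at 6:30 a.m. on surgery day and 24 h later. Blood and intrathecal-catheter CSF sampled predose and 1.5–48 h, first 1 mL CSF discarded; drain exudate collected hourly windows. LC-MS/MS with phenazone internal standard, LOQ 0.2 ng/mL, validated 0.2–200 ng/mL. AUC0–24 h by linear trapezoidal method; CSF/plasma ratio from AUCs, maximal ratio from individual concentrations.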

[2] = system: interleukin 6 (IL6); assay: Interleukin 6 in plasma, CSF and tissue exudate; type: in vivo, human
How it was run: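 Osteoarthritis patients (59–77 y) undergoing hip arthroplasty under spinal bupivacaine, given oral test compound 120 mg or placebo at 6:30 a.m. on surgery day and next day. Plasma and CSF sampled predose and 1.5–48 h; drain exudate collected over 60 min before 4–48 h, centrifuged, frozen −30 °C. IL6 by ELISA (LOQ 7.8 pg/mL); partial AUCs by linear trapezoidal rule.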

[3] = system: prostaglandin E2 (PGE2); assay: Prostaglandin E2 in tissue exudate, plasma and CSF; type: in vivo, human
How it was run: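 Hip-arthroplasty patients dosed orally with 120 mg test compound or placebo on surgery day and next day. Drain exudate collected over 60 min before 4, 8, 12, 24, 26, 32, 48 h, centrifuged, supernatant frozen −30 °C. PGE2 in exudate and plasma by ELISA (LOQ 15 pg/mL). CSF PGE2 by solid-phase extraction LC-MS/MS with prostaglandin D2-d4 (LOQ 25–200 pg/mL). Partial AUCs by trapezoidal rule.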

[4] = Patient ratings of post-operative pain, satisfaction and sleep disturbance; type: in vivo, human; conditions: first 24 h; interaction p = 0.036
How it was run: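 Patients dosed orally with 120 mg test compound or placebo on surgery day and next day, double-blind. Global pain and operated-hip pain at rest and passive movement rated on 11-point scale (0 = no pain, 10 = worst) at 4, 8, 12, 24, 26, 32, 48 h. Satisfaction with analgesia on numeric rating scale; sleep disturbance (0–10) at 24, 48, 72 h.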

[5] = Post-operative consumption of intrathecal bupivacaine and piritramide; type: in vivo, human
How it was run: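 After spinal bupivacaine 0.5% via lumbar intrathecal catheter, 0.01% bupivacaine infused intrathecally at 4–6 mL/h plus patient-controlled boluses up to 1 mL every 10 min, 4-h lockout 40 mL. Breakthrough pain: piritramide i.v. up to 5 mg (s.c. up to 15 mg). Total consumption, requests, delivered boluses and request times recorded. Patient lacking catheter excluded.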

[6] = Safety: adverse events and blood loss during surgery; type: in vivo, human
[7] = cited from earlier work
[8] = same dose; ref Fletcher et al., [1995]; cited from earlier work
[9] = tissue exudate, 12–24 h, mean, n = 6
[10] = tissue exudate, 24–36 h, mean, n = 6
[11] = tissue exudate, 36–47 h, mean, n = 6

**Q.** For Cc1ccc(-c2ncc(Cl)cc2-c2ccc(S(C)(=O)=O)cc2)cn1 [Etoricoxib, etoricoxib], which Cmax ([1]; CSF, po) is on record?
**A.** 0.16 µg/mL

**Q.** And the Tmax ([1]; CSF, po)?
**A.** 1.5 h

**Q.** What about the Kp ([1]; oral, CSF/plasma ratio AUC 0–24 h, individual ratios, mean (range)) of the same compound?
**A.** 0.041

**Q.** What about the Kp ([1]; oral, Maximal CSF/plasma conc. ratio, individual maximal concentration ratio, mean (SD)) of the same compound?
**A.** 0.122

**Q.** What about the Tmax ([1]; oral) of the same compound?
**A.** < 2 h

**Q.** And the Cmax ([1]; plasma, po)?
**A.** 1.88 µg/mL

**Q.** And the Tmax ([1]; plasma, po)?
**A.** 1.5 h

**Q.** What about the “CSF/plasma ratio AUC 0–48 h” value ([1]; individual ratios, mean (range), subgroup n = 5) of the same compound?
**A.** 4.7 (2.8–8.1) ^b %

**Q.** And the “tmax for CSF/plasma conc. ratio” value ([1]; median (range))?
**A.** 1.75 (1.5–32) h

**Q.** What about the “IL6 cerebrospinal fluid (w/o R111) AUC (1.5–12 h)” value ([2]; CSF, 1.5–12 h, mean, n = 6) of the same compound?
**A.** 340 pg·h/mL

**Q.** And the “IL6 cerebrospinal fluid (w/o R111) AUC (12–24 h)” value ([2]; CSF, 12–24 h, mean, n = 6)?
**A.** 660 pg·h/mL

**Q.** What about the “IL6 cerebrospinal fluid (w/o R111) AUC (24–36 h)” value ([2]; CSF, 24–36 h, mean, n = 5) of the same compound?
**A.** 575 pg·h/mL

**Q.** What about the “IL6 cerebrospinal fluid (w/o R111) AUC (36–48 h)” value ([2]; CSF, 36–48 h, mean, n = 5) of the same compound?
**A.** 436 pg·h/mL

**Q.** What about the “IL6 plasma AUC (1.5–12 h)” value ([2]; plasma, 1.5–12 h, mean, n = 6) of the same compound?
**A.** 435 pg·h/mL

**Q.** What about the “IL6 plasma AUC (12–24 h)” value ([2]; plasma, 12–24 h, mean, n = 6) of the same compound?
**A.** 596 pg·h/mL

**Q.** What about the “IL6 plasma AUC (24–36 h)” value ([2]; plasma, 24–36 h, mean, n = 6) of the same compound?
**A.** 598 pg·h/mL

**Q.** And the “IL6 plasma AUC (36–48 h)” value ([2]; plasma, 36–48 h, mean, n = 6)?
**A.** 409 pg·h/mL

**Q.** What about the “Time until plasma IL6 returned to preoperative levels” value ([2]; plasma, time after surgery) of the same compound?
**A.** ≤ 20 h

**Q.** What about the “IL6 tissue exudate AUC (4–12 h)” value ([2]; tissue exudate, 4–12 h, mean, n = 6) of the same compound?
**A.** 479 ng·h/mL

**Q.** And the “IL6 tissue exudate AUC (12–24 h)” value [2, 9]?
**A.** 1606 ng·h/mL

**Q.** And the “IL6 tissue exudate AUC (24–36 h)” value [2, 10]?
**A.** 1200 ng·h/mL

**Q.** And the “IL6 tissue exudate AUC (36–47 h)” value [2, 11]?
**A.** 861 ng·h/mL

**Q.** And the “Concentrations of PGE2 in plasma and CSF” value ([3]; plasma and CSF, both groups, differences not significant)?
**A.** near or below the LOQ

**Q.** And the “PGE2 production in the surgical wound” value ([3]; preoperative administration)?
**A.** complete blockade

**Q.** What about the “PGE2 tissue exudate AUC (4–12 h)” value ([3]; tissue exudate (hip drain), 4–12 h, mean, n = 6) of the same compound?
**A.** 40 ng·h/mL

**Q.** And the “PGE2 tissue exudate AUC (12–24 h)” value [3, 9]?
**A.** 48 ng·h/mL

**Q.** And the “PGE2 tissue exudate AUC (24–36 h)” value [3, 10]?
**A.** 29 ng·h/mL

**Q.** What about the “PGE2 tissue exudate AUC (36–47 h)” value [3, 11] of the same compound?
**A.** 16 ng·h/mL

**Q.** What about the “PGE2 concentration in wound fluid” value ([3]; wound fluid, versus fast increase in placebo group, treatment p = 0.014) of the same compound?
**A.** remained low throughout

**Q.** And the “Post-operative analgesic satisfaction versus placebo” value [4]?
**A.** significantly higher

**Q.** And the “Demand for piritramide versus placebo” value ([5]; 2 to 48 h, main effect treatment p = 0.003)?
**A.** significantly higher in the placebo group

**Q.** And the “On request local anaesthetic administration versus placebo” value ([5]; only during the first 12 h post-operatively, main effect treatment p = 0.052)?
**A.** higher in the placebo group

**Q.** And the “Intra-OP BL (blood loss during surgery)” value ([6]; 120 mg 2 h before surgery, mean (SD), n = 6)?
**A.** 383 (98) mL

**Q.** What about the Unwanted drug effects ([6]; either treatment group) of the same compound?
**A.** not seen

**Q.** And the “Absorption, bioavailability and elimination” value ([7]; ref Agrawal et al., [2003])?
**A.** fast absorption, high bioavailability and slow elimination

**Q.** For Cc1ccc(-c2cc(C(F)(F)F)nn2-c2ccc(S(N)(=O)=O)cc2)cc1 [celecoxib], which Absorption / bioavailability ([7]; oral, ref Brune et al., [2010]) is on record?
**A.** absorbed slowly and to show variable (low) bioavailability; also recorded: slow and incomplete absorption

**Q.** For O=C(c1ccccc1)c1ccc2n1CCC2C(=O)O (stereo not shown) [ketorolac], which “Pain relief with preoperative versus post-operative administration” value [8] is on record?
**A.** significantly superior with preoperative administration

Source: PMC3437501 (European Journal of Pain (London, England), 2011)
